# Results reported in ChEMBL document CHEMBL2169882, “Exploration of novel 3-substituted azetidine derivatives as triple reuptake inhibitors” (J Med Chem, 2012).
# The source made the active and inactive calls. The rule behind the calls is not given here.
# How the values were obtained:
# [1] = system: Rattus norvegicus; experiment: Oral bioavailability in Sprague-Dawley rat at 2 mg/kg; assay type: ADME, organism-based; details: in vivo
# [2] = biological target: T1, Sodium-dependent serotonin transporter (Homo sapiens, UniProt P31645); details: HEK293, at 0.1 µM
# Target sequence in this assay (P31645 whole entry, looked up): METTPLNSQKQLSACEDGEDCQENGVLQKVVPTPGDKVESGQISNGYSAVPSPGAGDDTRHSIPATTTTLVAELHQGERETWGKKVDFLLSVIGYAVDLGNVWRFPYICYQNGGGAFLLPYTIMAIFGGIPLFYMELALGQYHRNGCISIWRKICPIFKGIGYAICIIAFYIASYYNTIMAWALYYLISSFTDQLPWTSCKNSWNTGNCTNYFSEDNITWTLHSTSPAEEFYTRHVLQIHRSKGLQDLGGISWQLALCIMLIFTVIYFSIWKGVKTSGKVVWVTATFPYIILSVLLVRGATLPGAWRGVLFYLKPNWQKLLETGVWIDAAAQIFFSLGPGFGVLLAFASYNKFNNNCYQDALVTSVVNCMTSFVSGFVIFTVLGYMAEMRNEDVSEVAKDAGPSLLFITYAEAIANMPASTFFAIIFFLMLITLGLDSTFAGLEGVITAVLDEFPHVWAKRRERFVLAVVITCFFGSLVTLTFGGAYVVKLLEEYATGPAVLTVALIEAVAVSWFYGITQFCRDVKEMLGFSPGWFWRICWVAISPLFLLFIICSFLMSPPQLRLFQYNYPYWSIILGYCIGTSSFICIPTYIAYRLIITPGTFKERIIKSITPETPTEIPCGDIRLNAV
# [3] = system: Rattus norvegicus; experiment: AUC (infinity) in Sprague-Dawley rat at 2 mg/kg, po; assay type: ADME, organism-based, Plasma; parameters: time infinity, dose 2 mg/kg, route oral; details: in vivo
# [4] = Cmax in Sprague-Dawley rat at 2 mg/kg, po; assay type: ADME, organism-based; parameters: dose 2 mg/kg, route oral; details: in vivo
# [5] = Apparent volume of distribution during terminal phase in Sprague-Dawley rat at 2 mg/kg, po; assay type: ADME, organism-based; parameters: dose 2 mg/kg, route oral; details: in vivo, read-out: Vz/F
# [6] = biological target: T1, Sodium-dependent serotonin transporter; assay type: cell-based, HEK293
# Target sequence in this assay (P31645 whole entry): as the sequence (P31645 whole entry, looked up) above
# [7] = system: Rattus norvegicus; experiment: Apparent volume of distribution during terminal phase in Sprague-Dawley rat at 1 mg/kg, iv; assay type: ADME, organism-based; parameters: dose 1 mg/kg, route intravenous; details: in vivo
# [8] = biological target: Voltage-gated inwardly rectifying potassium channel KCNH2 (Homo sapiens, UniProt Q12809); experiment: Inhibition of human ERG expressed in CHOK1 cells by patch clamp technique; assay type: cell-based, CHO-K1
# Sequence of Voltage-gated inwardly rectifying potassium channel KCNH2 (Q12809 whole entry): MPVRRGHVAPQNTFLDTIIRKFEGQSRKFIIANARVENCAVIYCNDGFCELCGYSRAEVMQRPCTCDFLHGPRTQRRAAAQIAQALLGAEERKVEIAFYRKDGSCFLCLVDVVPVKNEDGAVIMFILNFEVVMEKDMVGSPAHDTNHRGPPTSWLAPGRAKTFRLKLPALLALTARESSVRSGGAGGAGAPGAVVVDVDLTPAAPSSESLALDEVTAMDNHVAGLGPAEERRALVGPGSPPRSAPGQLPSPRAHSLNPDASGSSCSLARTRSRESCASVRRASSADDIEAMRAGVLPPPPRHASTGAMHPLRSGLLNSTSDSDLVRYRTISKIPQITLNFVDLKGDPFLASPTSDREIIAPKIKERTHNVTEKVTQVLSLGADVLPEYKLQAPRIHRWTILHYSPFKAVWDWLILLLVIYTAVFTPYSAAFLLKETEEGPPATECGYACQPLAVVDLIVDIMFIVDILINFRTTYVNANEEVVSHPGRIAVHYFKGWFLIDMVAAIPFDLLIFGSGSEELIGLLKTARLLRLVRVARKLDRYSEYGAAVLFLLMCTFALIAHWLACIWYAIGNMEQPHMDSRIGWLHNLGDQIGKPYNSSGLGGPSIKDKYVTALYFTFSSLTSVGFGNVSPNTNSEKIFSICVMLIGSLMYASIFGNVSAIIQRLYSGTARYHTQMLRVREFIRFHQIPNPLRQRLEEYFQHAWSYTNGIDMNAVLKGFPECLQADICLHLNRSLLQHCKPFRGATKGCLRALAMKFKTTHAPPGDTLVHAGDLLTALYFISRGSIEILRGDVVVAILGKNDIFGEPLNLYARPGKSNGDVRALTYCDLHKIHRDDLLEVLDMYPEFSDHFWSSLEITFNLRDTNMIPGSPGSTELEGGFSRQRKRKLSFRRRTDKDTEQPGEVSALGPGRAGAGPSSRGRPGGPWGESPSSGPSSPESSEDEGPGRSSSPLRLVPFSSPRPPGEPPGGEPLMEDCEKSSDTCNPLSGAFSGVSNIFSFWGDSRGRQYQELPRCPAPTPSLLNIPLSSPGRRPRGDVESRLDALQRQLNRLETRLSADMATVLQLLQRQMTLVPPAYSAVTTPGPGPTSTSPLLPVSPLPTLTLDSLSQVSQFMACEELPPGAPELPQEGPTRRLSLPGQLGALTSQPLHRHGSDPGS
# [9] = AUC (all) in Sprague-Dawley rat at 1 mg/kg, iv; assay type: ADME, organism-based; parameters: dose 1 mg/kg, route intravenous; details: plasma
# [10] = Apparent oral clearance in Sprague-Dawley rat at 1 mg/kg, iv; assay type: ADME, organism-based; parameters: dose 1 mg/kg; details: in vivo
# [11] = Ratio of drug level from brain to plasma in ICR mouse at 10 mg/kg, ip from 30 mins to 3 hrs by LC-MS/MS analysis; assay type: ADME, organism-based; parameters: dose 10 mg/kg, route intraperitoneal; details: read-out: BPR
# [12] = Tmax in Sprague-Dawley rat at 2 mg/kg, po; assay type: ADME, organism-based; parameters: dose 2 mg/kg, route oral; details: in vivo
# [13] = biological target: T2, Sodium-dependent dopamine transporter (Homo sapiens, UniProt Q01959); details: HEK293, at 0.1 µM
# T2 sequence (Q01959 whole entry): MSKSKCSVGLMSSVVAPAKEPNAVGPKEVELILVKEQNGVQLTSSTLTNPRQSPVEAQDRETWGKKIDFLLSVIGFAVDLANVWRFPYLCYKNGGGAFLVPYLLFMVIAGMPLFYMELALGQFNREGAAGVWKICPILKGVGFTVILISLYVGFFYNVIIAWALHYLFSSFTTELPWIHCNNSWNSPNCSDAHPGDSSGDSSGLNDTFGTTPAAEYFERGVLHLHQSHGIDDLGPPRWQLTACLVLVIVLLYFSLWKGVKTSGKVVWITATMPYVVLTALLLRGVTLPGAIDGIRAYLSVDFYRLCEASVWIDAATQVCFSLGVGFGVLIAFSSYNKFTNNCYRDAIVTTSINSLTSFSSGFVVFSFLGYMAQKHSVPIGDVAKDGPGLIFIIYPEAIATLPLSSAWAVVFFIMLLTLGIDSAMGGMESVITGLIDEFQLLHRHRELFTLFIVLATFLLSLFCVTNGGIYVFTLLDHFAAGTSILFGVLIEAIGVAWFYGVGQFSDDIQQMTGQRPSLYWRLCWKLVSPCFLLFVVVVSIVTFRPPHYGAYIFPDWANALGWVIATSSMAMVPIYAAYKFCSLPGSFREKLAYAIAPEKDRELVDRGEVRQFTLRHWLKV
# [14] = system: Rattus norvegicus; experiment: AUC (infinity) in Sprague-Dawley rat at 1 mg/kg, iv; assay type: ADME, organism-based, Plasma; parameters: time infinity, dose 1 mg/kg, route intravenous; details: in vivo
# [15] = biological target: T2, Sodium-dependent dopamine transporter; assay type: cell-based, HEK293
# [16] = AUC (all) in Sprague-Dawley rat at 2 mg/kg, po; assay type: ADME, organism-based; parameters: dose 2 mg/kg, route oral; details: plasma
# [17] = Apparent oral clearance in Sprague-Dawley rat at 2 mg/kg, po; assay type: ADME, organism-based; parameters: dose 2 mg/kg, route oral; details: in vivo
# [18] = Cmax in Sprague-Dawley rat at 1 mg/kg, iv; assay type: ADME, organism-based; parameters: dose 1 mg/kg, route intravenous; details: in vivo
# [19] = biological target: T3, Sodium-dependent noradrenaline transporter (Homo sapiens, UniProt P23975); assay type: cell-based, HEK293
# T3 sequence (P23975 whole entry): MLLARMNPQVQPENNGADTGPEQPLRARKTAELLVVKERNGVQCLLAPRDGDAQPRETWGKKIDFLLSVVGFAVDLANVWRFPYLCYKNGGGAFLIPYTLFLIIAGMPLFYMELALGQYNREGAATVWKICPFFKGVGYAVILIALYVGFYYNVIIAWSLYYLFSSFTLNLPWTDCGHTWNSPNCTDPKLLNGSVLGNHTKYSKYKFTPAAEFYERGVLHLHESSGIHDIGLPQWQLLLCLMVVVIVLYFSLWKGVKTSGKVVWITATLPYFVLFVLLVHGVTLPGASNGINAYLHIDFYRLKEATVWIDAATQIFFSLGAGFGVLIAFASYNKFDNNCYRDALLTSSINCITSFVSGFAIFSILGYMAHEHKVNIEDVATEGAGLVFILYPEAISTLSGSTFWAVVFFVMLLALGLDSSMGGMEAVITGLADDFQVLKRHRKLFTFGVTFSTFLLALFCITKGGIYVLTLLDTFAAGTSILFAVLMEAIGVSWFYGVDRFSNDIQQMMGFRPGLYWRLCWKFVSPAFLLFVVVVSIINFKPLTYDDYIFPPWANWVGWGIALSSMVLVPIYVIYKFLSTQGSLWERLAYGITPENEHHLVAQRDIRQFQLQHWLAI
# [20] = Terminal half life in Sprague-Dawley rat at 1 mg/kg, iv; assay type: ADME, organism-based; parameters: dose 1 mg/kg, route intravenous; details: in vivo, read-out: beta t1/2 (converted)
# [21] = biological target: T3, Sodium-dependent noradrenaline transporter; details: HEK293, at 0.1 µM
# [22] = system: Liver microsomes; experiment: Stability in human liver microsomes assessed as compound remaining at 1 uM after 0.5 hrs by BD Gentest assay; assay type: ADME, Microsome
# [23] = Mean residence time ( 0 to t ) in Sprague-Dawley rat at 1 mg/kg, iv; assay type: ADME, organism-based; parameters: dose 1 mg/kg, route intravenous; details: in vivo
# [24] = Mean residence time ( 0 to t ) in Sprague-Dawley rat at 2 mg/kg, po; assay type: ADME, organism-based; parameters: dose 2 mg/kg, route oral; details: in vivo
# [25] = Terminal half life in Sprague-Dawley rat at 2 mg/kg, po; assay type: ADME, organism-based; parameters: dose 2 mg/kg, route oral; details: in vivo, read-out: beta t1/2 (converted)
# [26] = biological target: CYP2D6 (Homo sapiens, UniProt P10635); experiment: Inhibition of human recombinant CYP2D6 at 10 uM after 5 mins by fluorescence assay
# Sequence of CYP2D6 (P10635 whole entry): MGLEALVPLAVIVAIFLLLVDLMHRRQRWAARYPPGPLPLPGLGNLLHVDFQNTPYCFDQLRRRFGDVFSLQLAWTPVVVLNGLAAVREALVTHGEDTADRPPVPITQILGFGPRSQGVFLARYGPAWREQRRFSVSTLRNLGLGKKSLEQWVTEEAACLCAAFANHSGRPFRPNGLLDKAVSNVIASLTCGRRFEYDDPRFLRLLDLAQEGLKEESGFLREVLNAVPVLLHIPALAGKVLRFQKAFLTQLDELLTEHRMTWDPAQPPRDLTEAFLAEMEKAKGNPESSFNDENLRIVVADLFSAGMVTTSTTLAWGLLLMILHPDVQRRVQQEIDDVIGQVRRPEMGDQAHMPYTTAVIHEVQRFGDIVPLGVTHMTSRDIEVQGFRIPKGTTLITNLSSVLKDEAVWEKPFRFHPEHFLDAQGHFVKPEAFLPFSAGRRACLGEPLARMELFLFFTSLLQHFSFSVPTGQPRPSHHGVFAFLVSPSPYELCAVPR
# Outline: (§1)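 Single-point screen at 10 μM against human CYP2D6 or CYP3A4, using a VIVID CYP enzyme kit. Results were expressed as percentage inhibition.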
# [27] = biological target: CYP3A4 (Homo sapiens, UniProt P08684); experiment: Inhibition of human recombinant CYP3A4 at 10 uM after 5 mins by fluorescence assay; outline: as §1
# Sequence of CYP3A4 (P08684 whole entry): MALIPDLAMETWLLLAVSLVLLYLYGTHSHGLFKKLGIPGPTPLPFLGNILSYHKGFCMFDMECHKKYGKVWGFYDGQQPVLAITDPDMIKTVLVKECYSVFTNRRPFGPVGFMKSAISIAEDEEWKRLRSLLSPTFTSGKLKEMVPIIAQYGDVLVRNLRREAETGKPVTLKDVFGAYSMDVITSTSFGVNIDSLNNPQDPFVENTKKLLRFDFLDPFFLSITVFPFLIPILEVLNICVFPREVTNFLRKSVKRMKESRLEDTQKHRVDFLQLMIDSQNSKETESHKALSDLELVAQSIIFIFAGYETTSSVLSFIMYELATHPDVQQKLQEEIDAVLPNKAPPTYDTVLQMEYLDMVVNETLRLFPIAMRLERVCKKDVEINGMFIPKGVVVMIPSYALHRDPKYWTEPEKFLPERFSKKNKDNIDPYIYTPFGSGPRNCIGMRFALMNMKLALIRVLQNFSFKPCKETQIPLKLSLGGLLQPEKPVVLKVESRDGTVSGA
# [28] = system: Mus musculus; experiment: Antidepressant activity in ICR mouse assessed as reduction in immobility time at 10 mg/kg, iv after 0.5 hrs by forced swimming test; assay type: functional, organism-based; parameters: dose 10 mg/kg
# Outline: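 ICR mice; forced swimming test following Porsolt's method. Intravenous dosing 0.5 h before the test at 2.5, 5.0 and 10.0 mg/kg. Read-out was immobility time, compared with vehicle-treated mice.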
# [29] = system: Mus musculus; experiment: Antidepressant activity in iv dosed ICR mouse assessed as reduction in immobility time dosed 0.5 hrs before forced swimming test; assay type: functional, organism-based
# Outline: (§2)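 ICR mice were tested in the Porsolt forced swimming test with a 30 min pretreatment. Doses were 2.5, 5.0 and 10.0 mg/kg IV or 10, 20 and 40 mg/kg PO. Read-out was immobility time, compared with vehicle. Venlafaxine was the positive control.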
# [30] = system: Mus musculus; experiment: Antidepressant activity in po dosed ICR mouse assessed as reduction in immobility time dosed 0.5 hrs before forced swimming test; assay type: functional, organism-based; outline: as §2
smiles,measurement,setting,value
CCCOC(c1ccc2ccccc2c1)C1CNC1.Cl (stereo unspecified),F,[1],5.7%
same,inhibition,[2],77%
same,AUC,[3],49.4 ng·h/mL
same,Cmax,[4],7.3 ng/mL
same,Vd/F,[5],249 L/kg
same,IC50,[6],6.8 nM
same,Vz/F,[7],4.8 L/kg
same,IC50,[8],980 nM
same,AUC,[9],211 ng·h/mL
same,CL/F,[10],78.3 mL/min/kg
same,Kp,[11],0.86
same,Tmax,[12],1 h
same,inhibition,[13],48%
same,AUC,[14],214.6 ng·h/mL
same,IC50,[15],72 nM
same,AUC,[16],23.9 ng·h/mL
same,CL/F,[17],775 mL/min/kg
same,Cmax,[18],198 ng/mL
same,IC50,[19],12 nM
same,half-life,[20],0.7 h
same,inhibition,[21],87%
same,Stability,[22],Stable
same,MRT last,[23],0.9 h
same,MRT last,[24],2.2 h
same,half-life,[25],4.8 h
Clc1ccc(C(Oc2ccccc2)C2CNC2)cc1 (stereo unspecified),inhibition,[2],22%
same,inhibition,[13],36%
same,inhibition,[21],68%
Clc1ccc(OC(c2ccc3ccccc3c2)C2CNC2)cc1Cl (stereo unspecified),inhibition,[2],28%
same,"inhibition at 5 min, 10 µM",[26],25%
same,"inhibition at 5 min, 10 µM",[27],41%
same,IC50,[6],35 nM
same,inhibition,[13],68%
same,IC50,[15],54 nM
same,IC50,[19],16 nM
same,inhibition,[21],79%
CCCOC(c1ccc(Cl)c(Cl)c1)C1CNC1 (stereo unspecified),inhibition,[2],39%
same,IC50,[6],44 nM
same,inhibition,[13],74%
same,IC50,[15],32 nM
same,IC50,[19],10 nM
same,inhibition,[21],87%
CCOC(c1ccc(Cl)cc1)C1CNC1 (stereo unspecified),inhibition,[2],4.6%
same,inhibition,[13],7.3%
same,inhibition,[21],10%
c1ccc(OC(c2ccccc2)C2CNC2)cc1 (stereo unspecified),inhibition,[2],25%
same,inhibition,[13],9.3%
same,inhibition,[21],18%
Cl.c1ccc(OC(c2ccc3ccccc3c2)C2CNC2)cc1 (stereo unspecified),F,[1],5.8%
same,Activity,[28],Active
same,inhibition,[2],64%
same,"inhibition at 5 min, 10 µM",[26],16%
same,"inhibition at 5 min, 10 µM",[27],12%
same,AUC,[3],41.7 ng·h/mL
same,Activity,[29],Dose-dependent effect
same,Cmax,[4],5.6 ng/mL
same,Vd/F,[5],241 L/kg
same,IC50,[6],8.3 nM
same,Vz/F,[7],13.1 L/kg
same,AUC,[9],153 ng·h/mL
same,CL/F,[10],107 mL/min/kg
same,Kp,[11],2.7
same,Tmax,[12],1.3 h
same,inhibition,[13],64%
same,Activity,[30],Dose-dependent effect
same,AUC,[14],159.7 ng·h/mL
same,IC50,[15],35 nM
same,AUC,[16],17.9 ng·h/mL
same,CL/F,[17],812 mL/min/kg
same,Cmax,[18],112 ng/mL
same,IC50,[19],3.1 nM
same,half-life,[20],1.4 h
same,inhibition,[21],90%
same,Stability,[22],Stable
same,MRT last,[23],1.73 h
same,MRT last,[24],2 h
same,half-life,[25],3.3 h
c1ccc(COC(c2ccccc2)C2CNC2)cc1 (stereo unspecified),inhibition,[2],12%
same,inhibition,[13],2%
same,inhibition,[21],9.4%
CCOC(c1ccc(Cl)c(Cl)c1)C1CNC1 (stereo unspecified),inhibition,[2],28%
same,inhibition,[13],30%
same,inhibition,[21],49%
COC(c1ccc(Cl)cc1)C1CNC1 (stereo unspecified),inhibition,[2],3.9%
same,inhibition,[13],2.6%
same,inhibition,[21],7.7%
OC(c1ccc(Cl)cc1)C1CNC1 (stereo unspecified),inhibition,[2],2%
same,inhibition,[13],2.1%
same,inhibition,[21],3.5%
Fc1ccc(C(OCCN2CCN(CCCc3ccccc3)CC2)c2ccc(F)cc2)cc1,inhibition,[2],1.9%
same,inhibition,[21],-5.9%
